Most compounds without a hit are left out; they make up all but 2.3% or so of the library.
TRPC4 inh – TRPC4 (mouse) channel inhibition; Q9QUQ5; HEK293 TRPC4beta/mu-opioid, DAMGO-evoked Fluo4 calcium flux; active compounds read low; B-score at 10 µM; hit rate 0.39% among 300,000;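 active = B-score over 3 SD under the library average, no early fluorescence shift, positive overall ratio signal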
Target sequence (Q9QUQ5 whole entry, looked up): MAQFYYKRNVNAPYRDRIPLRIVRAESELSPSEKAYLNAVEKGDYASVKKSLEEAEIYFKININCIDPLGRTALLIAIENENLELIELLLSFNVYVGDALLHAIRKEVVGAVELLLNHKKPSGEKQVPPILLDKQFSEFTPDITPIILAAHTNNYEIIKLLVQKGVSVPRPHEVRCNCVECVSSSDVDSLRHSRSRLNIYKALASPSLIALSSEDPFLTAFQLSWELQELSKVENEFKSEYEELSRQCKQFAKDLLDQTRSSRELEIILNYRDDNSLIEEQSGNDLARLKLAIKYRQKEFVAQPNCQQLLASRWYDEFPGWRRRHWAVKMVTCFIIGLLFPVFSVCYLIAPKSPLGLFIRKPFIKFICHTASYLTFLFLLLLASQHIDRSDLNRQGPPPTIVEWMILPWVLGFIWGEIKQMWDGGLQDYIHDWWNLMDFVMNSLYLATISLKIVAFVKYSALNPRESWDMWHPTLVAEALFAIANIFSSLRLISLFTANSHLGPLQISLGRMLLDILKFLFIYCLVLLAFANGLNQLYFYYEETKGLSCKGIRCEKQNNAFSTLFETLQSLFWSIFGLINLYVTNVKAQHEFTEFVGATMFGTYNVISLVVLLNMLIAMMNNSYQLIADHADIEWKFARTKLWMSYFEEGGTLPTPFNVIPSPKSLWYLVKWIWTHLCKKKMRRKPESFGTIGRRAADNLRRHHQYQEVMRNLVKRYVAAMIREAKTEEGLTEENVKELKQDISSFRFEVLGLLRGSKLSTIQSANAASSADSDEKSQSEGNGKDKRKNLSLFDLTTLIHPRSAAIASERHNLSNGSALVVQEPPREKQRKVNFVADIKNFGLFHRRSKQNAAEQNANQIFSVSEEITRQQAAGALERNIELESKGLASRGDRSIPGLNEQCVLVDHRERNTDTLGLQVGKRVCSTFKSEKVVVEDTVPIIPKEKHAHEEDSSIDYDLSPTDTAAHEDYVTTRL
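Material: HEK293 cells with stable TRPC4beta plus mu-opioid receptor expression / Probe or stimulus: DAMGO in two steps, submaximal then maximal / Compound: single concentration per test compound / Technique: kinetic Fluo4 fluorescence imaging of calcium influx / Read-out: per-well B score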
TRPC6 inhibitor – inhibitors of mouse TRPC6 channel. Q61143. HEK293-TRPC6, membrane potential dye, ACh-evoked depolarization; active compounds read low. B-score at 10 µM. hit rate 1.1% among 310,000;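 active = B-score under library mean minus 3 SD, initial fluorescence not abnormally high, positive integrated signal ratio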;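 note: B-score derived from integrated fluorescence ratio over the kinetic read; more negative B-score means stronger inhibition of depolarization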
TRPC4 act – activators of mouse TRPC4 channel; AID 2237; HEK293 TRPC4beta/mu-opioid, Fluo4 calcium fluorescence; active compounds read high; Q9QUQ5; B-score at 10 µM; hit rate 0.49% among 310,000;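 active = B-score above 5 SD of library B-scores, and initial fluorescence ratio not above library mean plus 5 SD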;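 note: positive B-score marks a calcium rise read as TRPC4 activation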
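Material: HEK293 stable line with TRPC4beta plus mu-opioid receptor; technique: Fluo4 calcium-sensitive dye fluorescence, kinetic, 1 Hz baseline; timing: Fluo4 dye loading 45 min at room temperature, 110 s recording; controls: assay buffer as low control, maximal DAMGO as high control; read-out: integrated baseline-normalised fluorescence ratio, converted to per-well B score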
TRPC6 activator – mouse TRPC6 channel activation | Q61143 | B-score at 10 µM | hit rate 0.13% among 310,000 | HEK293-TRPC6 membrane potential dye fluorescence; active compounds read high;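 active = B-score of the integrated fluorescence ratio above library mean plus 3 SD, and starting fluorescence ratio within library mean plus 5 SD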;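 note: higher score means more depolarization so channel activation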
TRPC4 PAM – TRPC4 (mouse) allosteric potentiation; HEK293 TRPC4beta/mu-opioid, DAMGO EC20, Fluo-4 Ca2+ flux; active compounds read high; B-score at 10 µM; Q9QUQ5; hit rate 0.42% among 310,000; AID 2227;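 active = B-score of calcium response area above 5 SD of library B-scores, with initial fluorescence ratio within 5 SD of library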
Numbers stand for hits; n = inactive.

SMILES | TRPC4 inh | TRPC6 inhibitor | TRPC4 act | TRPC6 activator | TRPC4 PAM
CCCCCc1cc(=O)oc2c(C(CCN(CC)CC)c3ccc(N(C)C)cc3)c(OC)cc(OC)c12 (stereo not given) | n | n | n | n | 11
COc1cc(NC(=O)CSc2ncnc3sc4c(c23)CCC(C)C4)c(C(=O)O)cc1OC (stereo not given) | -6 | n | n | n | n
O=C(NCC(c1cccs1)N1CCOCC1)c1ccc(Cl)c([N+](=O)[O-])c1 (stereo not given) | n | n | 90 | n | n
Cc1cc(C(=O)N(C)CC(=O)Nc2cccc(F)c2)no1 | n | n | n | n | n
COc1ccc(C2C(C(=O)N3CCN(C)CC3)c3cc(OC)c(OC)cc3C(=O)N2C)cc1 (stereo not given) | n | n | n | n | n
CCN1CCN(c2cc(C)c3cc(NC(=O)c4ccc(C)c(C)c4)ccc3n2)CC1 | n | n | n | n | n
CCCc1nc2ccccc2n1CCOC | n | n | n | n | n
Cc1cc(N2CCN(c3ccc([N+](=O)[O-])c4cccnc34)CC2)c2ccccc2n1 | n | n | n | n | n
COCCn1c(CN2CCN(C(c3ccccc3)c3ccccc3)CC2)nc2c1c(=O)n(C)c(=O)n2C | n | n | n | n | n
COc1ccc(C(CNC(=O)CN2C(=O)NC3(CCCC3)C2=O)N(C)C)cc1 (stereo not given) | n | n | 134 | n | n
Cn1c2c(c(=O)n(C)c1=O)C(c1ccccc1OC(F)F)C1=C(CCCC1=O)N2 (stereo not given) | n | n | n | n | n
CC(=O)Cn1ncc(N2CCOCC2)c(Cl)c1=O | n | n | n | n | n
CN(CC(=O)Nc1ccc(SC(F)F)cc1)C1CCCCC1 | -6 | n | n | n | n
CCCCn1c(NC(=O)C2CCCCC2)nc2ccccc21 | n | n | n | n | 13
Cc1cccc(OCCC(=O)Nc2ccc(F)c(Cl)c2)c1 | n | n | n | n | n
O=C(O)c1ccc(N=N/C(=N\Nc2ccc(C(=O)O)cc2)c2ccccc2)cc1 | n | n | n | n | n
O=C(Cn1ncc2c1-c1ccccc1OC2)N1CCN(Cc2ccc3c(c2)OCO3)CC1 | n | n | n | n | n
CC(=O)Nc1cccc(N=NN2CCCCC2)c1 | n | n | n | n | n
CCOC(=O)c1c(NC(=O)COC(=O)c2ccccn2)sc(C(=O)N(C)C)c1C | n | n | n | n | n
CC1CC1C(=O)N(C)CC(=O)Nc1cccc(F)c1 (stereo not given) | n | n | n | n | n
CCOC(=O)C(CO)(NC(C)=O)C(=O)OCC | n | n | n | n | n
COc1ccc2cc3cc(C(=O)NCCN4CCc5ccccc5C4)oc3nc2c1 | n | n | n | n | n
O=C(COc1ccc(Br)cc1CNC1CCCC1)Nc1ccccc1 | n | n | 62 | n | n
COc1ccc(-n2c(SCC(=O)NCc3ccco3)nc3c([nH]c4ccccc43)c2=O)cc1 | n | n | n | n | n
COc1ccc(-c2nc3ccccn3c2NCc2ccc3c(c2)OCO3)cc1 | n | -5.3 | n | n | n
SMILES | TRPC4 inh | TRPC6 inhibitor | TRPC4 act | TRPC6 activator | TRPC4 PAM
c1ccc(Nc2nc(N3CCNCC3)nc(N3CCOCC3)n2)cc1 | n | n | 65 | n | n
CCN(CC)S(=O)(=O)c1ccc(N2CCN(C)CC2)c(NC(=O)Nc2ccc(C)cc2)c1 | n | n | n | n | n
CCC(NC(=O)Nc1nnc(C(F)(F)F)s1)(C(F)(F)F)C(F)(F)F | n | -6.08 | n | n | n
CC(C)CN(C(=O)COC(=O)COc1ccc2ccccc2c1)c1c(N)n(Cc2ccccc2)c(=O)[nH]c1=O | n | n | n | n | 16
CCOC(=O)C1CCN(S(=O)(=O)c2c(Cl)ccc3nonc23)CC1 | n | n | n | n | n
COc1ccc(-c2c(C)[nH]n3c(=O)c(Cc4ccccc4)c(C)nc23)cc1 | -6 | n | n | n | n
OCCC1CN(Cc2nc3ccccc3s2)CCN1CCc1ccccc1 (stereo not given) | n | n | 60 | n | n
O=C(Nc1ccccc1)C1=C[C@H](c2csc3ccccc23)C[C@H](OCc2ccc(CO)cc2)O1 | n | n | n | n | 14
CCCn1c(N)c(C(=O)CSc2n[nH]c(-c3ccc(C)cc3)n2)c(=O)[nH]c1=O | n | n | n | n | 123
COc1ccc(N(C)S(=O)(=O)c2c(C)[nH]c(=O)[nH]c2=O)cc1 | n | n | n | n | n
CCN(CC)CCn1c(=N)n(CC(O)COc2ccccc2)c2ccccc21 (stereo not given) | -6 | n | n | n | n
NN=C1c2cc([N+](=O)[O-])ccc2-c2ccc([N+](=O)[O-])cc21 | n | n | n | n | 18
C#CCNC(=O)C1=C[C@@H](c2cn(C(C)=O)c3ccccc23)C[C@@H](OCc2ccc(CO)cc2)O1 | n | n | n | n | n
Cc1cccc(C(=O)NC(=S)NNC(=O)COc2ccc(Cl)cc2)c1 | n | n | 68 | n | n
COC(=O)CSc1nnc2n(C3CCCCC3)c(=O)c3c4c(sc3n12)CCCC4 | -6 | n | n | n | n
Cc1cc(-c2cn3ccccc3n2)c(C)n1-c1ccccc1 | -7 | n | n | n | n
COc1ccc(C(=O)N2CCN(c3c(C)cccc3C)CC2)cc1OC | n | n | n | n | 17
O=C(N/N=C/c1cccnc1)c1ccccc1OCc1ccc(Cl)cc1 | -6 | n | 100 | n | n
COc1cc(-c2noc(C)c2-c2ccc(N(C)C)nc2)cc(OC)c1OC | n | n | 66 | n | n
CCOC(=O)C1(CC2CC2)CCN(C(=O)c2cccnc2C)CC1 | n | n | n | n | n
COc1cscc1C(N)=O | n | n | n | n | n
Cc1ccn2cc(CCNC(=O)C3CC=CCC3C(=O)O)nc2c1 (stereo not given) | n | n | 202 | n | n
COc1ccc(Nc2nc(-c3ccccc3)nc3ccccc23)c(OC)c1 | n | n | n | n | n
CC1CCCCN1S(=O)(=O)c1ccc(C(=O)Nc2sccc2C(N)=O)cc1 (stereo not given) | n | n | n | n | 11
O=C(Nc1ccc(-c2n[nH]c(=S)o2)cc1)c1ccccc1 | n | n | n | n | n
SMILES | TRPC4 inh | TRPC6 inhibitor | TRPC4 act | TRPC6 activator | TRPC4 PAM
CN(CC(=O)Nc1ccc(F)cc1)C(=O)CCc1ccccc1 | n | n | n | n | n
O=C(Nc1cccc(Cl)c1)N1CCN2C(=O)c3ccccc3C12c1ccccc1 (stereo not given) | -6 | n | n | n | n
CCC1(c2ccc(F)cc2)NC(=O)N(CC(=O)Nc2ccc(S(N)(=O)=O)cc2)C1=O (stereo not given) | n | n | n | n | n
CCc1cc(OCCN2C(=O)NC(C)(C)C2=O)ccc1Cl | n | n | n | n | 14
CCCN(CCC)CCNC(=O)C1CCN(Cc2nc(-c3ccc(Cl)cc3)oc2C)CC1 | n | -7.2 | n | n | n
CN1CCN(C2Cc3ccccc3Sc3cc(C(F)(F)F)ccc32)CC1 (stereo not given) | n | n | n | n | n
O=C(O)c1ccc(S(=O)(=O)N2CCSCC2)cc1 | n | n | n | n | n
COc1ccc(NC(=O)CSc2nnc(-c3cnccn3)n2C)cc1OC | n | n | n | n | n

Bioassay records as filed in PubChem.
